Measurements of several laboratories.
Lines come from different studies, so protocols differ.

SMILES	technique	matrix	time	pH	temperature	notes	solubility
Clc1ccc(Nc2ncnc3ccc(-c4cccc(N5CCOCC5)c4)cc23)cc1	–	aqueous buffer	–	pH 7.4	25 °C	–	< 0.4 µM
CNS(=O)(=O)c1ccc(Nc2ncc(C(F)(F)F)c([C@H]3CC[C@@](C)(O)CC3)n2)c(C)c1	–	PBS	2 h	pH 7.4	–	–	11 µM
COc1cc(Cn2nc(-c3ccc(CO)o3)c3ccccc32)ccn1	–	aqueous buffer	6 h	pH 7.4	–	–	> 33 µg/mL
CC(C)N(c1ccc(Cl)c(F)c1)c1ccc(NC(=O)CN(C)c2ccccc2N2CCCC2=O)cn1	–	PBS	–	pH 7.4	–	–	9.6 µM
CNS(=O)(=O)c1ccc(Nc2ncc(C(F)(F)F)c(N3CCC(C)(O)CC3)n2)c(C)c1	–	FaSSIF	2 h	–	–	–	26 µM
Cc1ccc(Oc2ccc(NC(=O)CN(C)c3ccccc3N3CCCC3=O)cc2)cc1	–	PBS	–	pH 7.4	–	–	4.8 µM
C[C@@H]1COCCN1c1cccc(-c2ccc3ncnc(Nc4ncco4)c3c2)c1	–	aqueous buffer	–	pH 7.4	25 °C	–	23 µM
CC(C)(C)OC(=O)N1CCC(Oc2ccc3c(=O)c4c(Cl)cc(F)cc4[nH]c3c2)CC1	absorbance	aqueous buffer	90 min	pH 7.4	–	–	< 3.12 µM
Cc1ncsc1-c1ccc(CNC(=O)[C@@H]2C[C@@H](O)CN2C(=O)[C@@H](NC(=O)COCCOCCOCCNC(=O)C[C@@H]2N=C(c3ccc(Cl)cc3)c3c(sc(C)c3C)-n3c(C)nnc32)C(C)(C)C)cc1	HPLC	water	–	pH 6.9	–	–	45 µg/mL
CN(CC(=O)Nc1ccc(N(C)c2ccc(Cl)c(F)c2)cc1)c1ccccc1N1CCCC1=O	–	PBS	–	pH 7.4	–	–	< 2.5 µM
OCc1ccc(-c2nn(Cc3ccccc3)c3cccnc23)o1	–	aqueous buffer	6 h	pH 7.4	–	–	> 45 µg/mL
CC(=O)N[C@@H](CS)C(=O)O	–	aqueous buffer	–	pH 7.5	–	–	164000 µg/mL
Cc1ccc(Nc2ncnc3ccc(-c4cccc(N5CCOCC5)c4)cc23)cc1	–	aqueous buffer	–	pH 7.4	25 °C	–	0.9 µM
CCCN(CCC)CCCOc1ccc2c(=O)c3c([nH]c2c1)CCCC3	absorbance	aqueous buffer	90 min	pH 7.4	–	–	> 500 µM
COc1cc(NC(=O)Cn2ccc3cc(F)c(-c4cnn(C)c4)cc32)cc(OC)c1OC	–	PBS	–	pH 7.4	–	–	< 2.7 µM
Cc1ccccc1CN1C(=O)C2=C(CCN(Cc3ccccc3)C2)N2CCN=C12	shake flask	aqueous buffer	–	pH 5	–	–	6020 µg/mL
O=c1c2ccc(OCc3ccc(C(F)(F)F)cc3)cc2[nH]c2cc(Cl)cc(F)c12	absorbance	aqueous buffer	90 min	pH 7.4	–	–	< 3.12 µM
O=C(Nc1ccc(OC(F)(F)F)cc1)N[C@H]1CC[C@H](Oc2ccc(C(=O)O)cc2)CC1	–	simulated gastric fluid	10 min	pH 1	37 °C	acidic	0.0002 µg/mL
Cc1ccc(Oc2ccc(NC(=O)COc3ccccc3N3CCCC3=O)cc2)cc1	–	PBS	–	pH 7.4	–	–	4.2 µM
COc1ccc(Oc2ccc3c(=O)c4c(F)cc(Cl)cc4[nH]c3c2)cc1	absorbance	aqueous buffer	90 min	pH 7.4	–	–	< 3.12 µM
Cn1cc(-c2ccc3c(Cl)cn(CC(=O)Nc4ccccc4Cl)c3c2)cn1	–	PBS	–	pH 7.4	–	–	< 2.7 µM
c1ccc(Oc2ccc(Nc3c4c(nc5ccccc35)CCC4)cc2)cc1	–	simulated gastric fluid	30 min	pH 2	–	acidic	25 to 50 µg/mL
O=C(O)c1cc(-c2ccc(-n3ccnn3)cc2)c2ccc(-c3ccc(C(F)(F)F)cc3)cc2c1	–	aqueous buffer	–	pH 4	–	–	0.19 µg/mL

SMILES	technique	matrix	time	pH	temperature	notes	solubility
c1cc(-c2ccc3ncnc(Nc4ncco4)c3c2)nc(N2CCOCC2)n1	–	aqueous buffer	–	pH 7.4	25 °C	–	3 µM
OCc1ccc(-c2nn(Cc3cccnc3)c3ccccc23)o1	–	aqueous buffer	6 h	pH 7.4	–	–	> 45 µg/mL
Cc1cc(-c2ccnc3[nH]cc(F)c23)cc(F)c1[C@@]1(O)[C@H](C)CN(C2CCS(=O)(=O)CC2)C[C@@H]1C	–	aqueous buffer	–	–	–	–	> 50 µg/mL
CCOC(=O)C1=C(CN2CCOCC2)NC(c2nccs2)=NC1c1ccc(F)cc1Br (stereo not shown)	HPLC	aqueous buffer	–	pH 7	–	–	< 1 µg/mL
Cc1ccc(Nc2cnnc3ccc(-c4ccc(N5CCN(C)CC5)cc4)cc23)cn1	–	aqueous buffer	–	pH 7.4	25 °C	–	60 µM
Cc1nsc(-c2nnc3n2CCN(C(=O)c2ccc(F)cc2)[C@@H]3C)n1	–	aqueous buffer	–	pH 7.4	–	–	350 µg/mL
OCc1ccc(-c2nn(Cc3ccccc3)c3cnccc23)o1	–	aqueous buffer	6 h	pH 7.4	–	–	> 45 µg/mL
CCCN1C(=O)COc2ccc(S(=O)(=O)Nc3cc(OC)ccc3OC)cc21	–	PBS	8 h	pH 7.4	–	–	100 µM
N[C@@H]1COc2ccc(-c3cccc(COc4ccccc4C(Nc4ccc5oc(=O)[nH]c5c4)C(=O)O)c3)cc21 (mixture of isomers)	–	aqueous buffer	–	pH 6.8	–	–	200 µM
COc1ccc(Nc2cnnc3cc(-c4cnc(N5CCCN(C)CC5)nc4)ccc23)cc1Cl	–	aqueous buffer	–	pH 7.4	25 °C	–	1000 µM
C[C@@H]1CN(c2cccc(-c3ccc4ncnc(Nc5ncco5)c4c3)c2)C[C@H](C)O1	–	aqueous buffer	–	pH 7.4	25 °C	–	11 µM
CC1(CNc2nc(-c3cccs3)nc(Cl)c2-c2c(F)cc(N)cc2F)COC1	mass spectrometry	PBS	–	pH 7.4	–	–	46 µM
FC(F)(F)c1cc(Nc2ncnc3ccc(-c4cccc(N5CCOCC5)c4)cc23)ccc1Cl	–	aqueous buffer	–	pH 7.4	25 °C	–	< 0.7 µM
CC[C@H]1OC(=O)[C@H](C)[C@@H](O[C@H]2C[C@@](C)(OC)[C@@H](O)[C@H](C)O2)[C@H](C)[C@@H](O[C@@H]2O[C@H](C)C[C@H](N(C)C)[C@H]2O)[C@](C)(O)C[C@@H](C)C(=O)[C@H](C)[C@@H](O)[C@]1(C)O	–	aqueous buffer	18 h	pH 7.4	–	–	664 µM
CCOC(=O)C1=C(CN2CCC[C@@H]2C(=O)Nc2ccc(B(O)O)cc2)NC(c2nccs2)=N[C@H]1c1ccc(F)cc1Br	HPLC	aqueous buffer	–	pH 7	–	–	2.57 µg/mL
Cc1ccc(N(c2ccc(NC(=O)CN(C)c3ccccc3N3CCCC3=O)cn2)C(C)C)cc1	–	PBS	–	pH 7.4	–	–	24 µM
OCc1ccc(-c2nn(Cc3ccncc3)c3ccccc23)o1	–	aqueous buffer	6 h	pH 7.4	–	–	> 45 µg/mL
CNS(=O)(=O)c1ccc(Nc2ncc3cc(Cl)c(=O)n(C4CCCC4)c3n2)c(C)c1	–	FaSSIF	2 h	–	–	–	15 µM
Cc1ncc(-c2cc3cc(-c4c(C)ccc(O)c4C)cnc3[nH]2)cn1	–	aqueous buffer	24 h	pH 7.4	–	–	< 1.56 µM
O=c1c2ccc(Oc3ccc(OC(F)(F)F)cc3)cc2[nH]c2ccc(Cl)c(F)c12	absorbance	aqueous buffer	90 min	pH 7.4	–	–	< 3.12 µM
Cc1nc(Nc2ncnc3ccc(-c4cccc(N5CCOCC5)c4)cc23)oc1C	–	aqueous buffer	–	pH 7.4	25 °C	–	0.2 µM
OCc1ccc(-c2nn(Cc3ccccc3)c3ccncc23)o1	–	aqueous buffer	6 h	pH 7.4	–	–	> 45 µg/mL
O=C(O)Cc1ccccc1Nc1c(Cl)cccc1Cl	–	FaSSIF	–	–	–	–	324 µM
